The source of these data is ChEMBL document CHEMBL5126610, “Beyond Retigabine: Design, Synthesis, and Pharmacological Characterization of a Potent and Chemically Stable Neuronal Kv7 Channel Activator with Anticonvulsant Activity” (J Med Chem, 2022).

Each structure is given as a SMILES string. Calls of active or inactive are those of the source. The rule behind the calls is not given here.

Series [1] in a line: Photo stability of compound in saline at 10 uM irradiated with UV for 3 hrs by HPLC analysis. Format: physicochemical. The note with it: buffer. An outline of the steps:
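Compounds in DMSO diluted into buffered aqueous solution pH 7.4 to a final 10 µM. Irradiated in 1 cm quartz cells by a 150 W UV lamp at 20 cm for 3 h; dark controls held at 37 °C. Aliquots analysed by UHPLC on C18 with TFA water/ACN gradient: 220 nm for loss of parent, 550 nm for phenazine/phenazinium dimers.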

The target of series [2] is T1, Voltage-gated potassium channel, KQT; KCNQ2(Kv7.2)/KCNQ3(Kv7.3) (Homo sapiens) (UniProt O43526+O43525). In words: Activation of Kv7.2/Kv7.3 channel (unknown origin) expressed in CHO cells assessed as slope of fluorescent signal at 10 uM by FluxOR fluorescent dye based assay. Format: cell-based. The following applies: filed as activator. The gist of the method: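 CHO clone stably expressing Kv7.2/Kv7.3 (PiggyBac, puromycin 4 µg/mL), seeded 1.6 × 10^4 cells/well on poly-D-lysine, assayed 24 h later. FluxOR II thallium flux, wash method, ex 485/em 520 nm. Tl+ stimulus buffer added after 5 s, read every 1 s for 50 s. Initial slope taken from 5–15 s. Vehicle 0.1% DMSO, 10 µM retigabine reference; only runs with Z' > 0.5 kept; ≥3 experiments.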

Series [3] deals with T1, Voltage-gated potassium channel, KQT; KCNQ2(Kv7.2)/KCNQ3(Kv7.3) (Homo sapiens). In words: Activation of Kv7.2/Kv7.3 channel (unknown origin) expressed in CHO cells at -80 mV measured after 24 hrs by whole cell patch clamp based electrophysiological method. The note with it: filed as activator.
The target is the same in series [4]. In words: Activation of Kv7.2/Kv7.3 channel (unknown origin) expressed in CHO cells assessed as leftward shift change in half activation potential at 1 uM measured after 24 hrs by whole cell patch clamp based electrophysiological method. The note with it: filed as activator.
Series [5] relates to Mus musculus. In words: Anticonvulsant activity in PTZ induced C57BL/6 mouse acute seizure model assessed as seizure score at 3 mg/kg, ip pretreated for 30 mins followed by PTZ injection and measured upto 30 mins by Liittjohann's scale analysis. Format: functional. The following applies: time 60 min, 1 h. The gist of the method: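 Male C57Bl/6 mice given drug i.p. in saline with 2% Tween-20 and 2% PEG-400 (0.01 mL/g), 30 min before PTZ 100 mg/kg s.c. Observed in Plexiglass boxes for 30 min. Maximal severity scored on the revised Lüttjohann 9-point scale (0–8), latency to maximal seizure recorded. One-way ANOVA with Tukey.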

Series [6] is described as follows: Toxicity in PTZ induced C57BL/6 mouse acute seizure model assessed as mortality at 1 mg/kg, ip. Format: organism-based. The note with it: in vivo. An outline of the steps: (§1)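 Male C57Bl/6 mice were pretreated i.p. with drug in saline containing 2% Tween-20 and 2% PEG-400, 30 min before PTZ (100 mg/kg s.c.). Vehicle controls received the vehicle alone. Survival was recorded as animals alive at the end of the 60 min observation period after PTZ and expressed as percent (surviving/total) per group.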

The test system of series [7] is Mus musculus. In words: Anticonvulsant activity in PTZ induced C57BL/6 mouse acute seizure model assessed as seizure score at 0.3 mg/kg, ip pretreated for 30 mins followed by PTZ injection and measured upto 30 mins by Liittjohann's scale analysis. Format: functional. The note with it: time 60 min, 1 h. The gist of the method:
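Male C57Bl/6 mice, drug in saline with 2% Tween-20 and 2% PEG-400, given i.p. at 0.01 mL/g 30 min before PTZ (100 mg/kg s.c. in saline). Animals watched in clear boxes for 30 min. Maximal severity was scored on the revised Lüttjohann 9-point scale (0 whisker trembling to 8 wild jumping). Group mean reported.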

A short description of series [8]: Toxicity in PTZ induced C57BL/6 mouse acute seizure model assessed as in mortality at 0.3 mg/kg, ip. The class given is organism-based. The note with it: in vivo. An outline of the steps:
as §1

Series [9] deals with T1, Voltage-gated potassium channel, KQT; KCNQ2(Kv7.2)/KCNQ3(Kv7.3) (Homo sapiens). Nature of the series: Activation of Kv7.2/Kv7.3 channel (unknown origin) expressed in CHO cells assessed as half activation potential measured after 24 hrs by whole cell patch clamp based electrophysiological method. The note with it: filed as activator.

As for `Nc1cc(NCc2ccc(C(F)(F)F)cc2)ccc1NC(=O)CCC1CCCCC1`, the Stability entry in [1] is listed as “Stable”.

For `CCCCCCC(=O)Nc1ccc(CCc2ccc(C(F)(F)F)cc2)cc1N`, in [2], the Activity came out at 0.0087.

In the case of `CC(C)(C)CC(=O)Nc1ccc(NCc2c(F)cccc2F)cc1N`, the Stability entry in series [1] is reported as “Stable”.

Take `CCCCCCC(=O)Nc1ccc(NCc2ccccc2)cc1N`: the Stability result in [1] is “Stable”.

Consider `CCOC(=O)Nc1ccc(NCc2ccc(C(F)(F)F)cc2)c(F)c1N`, for which the result in series [3] was Active. For the same molecule, the delta(V1/2) in [4] was determined as 40 mV.

Regarding `CC(C)(C)CC(=O)Nc1ccc(NCc2ccc(C(F)(F)F)cc2)cc1N1CCCC1`, in series [1], the Stability result is recorded as “Unstable”.

`O=C1c2ccccc2C(Cc2ccncc2)(Cc2ccncc2)c2ccccc21`: the Activity with Mus musculus [5] is listed as 7.3.

With `CC(C)(C)CC(=O)Nc1ccc(NCc2ccc(C(F)(F)F)cc2)c(F)c1N`, in series [3], the result was Active. In addition, the figures for the Activity (in [6]; in the series with Mus musculus [7]; in [8]) were 100%, 6 and 87%, respectively. Also, the V1/2 in series [9] was -30.2 mV.

On to `CC(C)(C)CC(=O)Nc1ccc(NCc2ccc(C(F)(F)F)cc2)cc1N`, for which the Stability result in series [1] is listed as “Stable”.

With `CCCCCCC(=O)Nc1ccc(NCc2ccc(C(F)(F)F)cc2)cc1N`, in series [1], the Stability result is given as “Stable”.

On to `CCOC(=O)Nc1ccc(NCc2ccc(F)cc2)cc1N`, for which the result in series [3] was Active.

In the case of `CCCCCCC(=O)Nc1ccc(NCc2ccccc2F)cc1N`, the Stability entry in series [1] was “Stable”.

In the case of `CCCCCCCC(=O)Nc1ccc(NCc2ccc(C(F)(F)F)cc2)cc1N`, in [1], the Stability result is listed as “Stable”.

Regarding `CC(C)(C)CC(=O)Nc1ccc(NCc2ccc(C(F)(F)F)cc2)cc1N1CCCCC1`, the Stability entry in series [1] is listed as “Unstable”.
